Data set [1] has as its system MES-SA. Put plainly: Cytotoxicity against human MES-SA cells assessed as inhibition of cell proliferation incubated for 72 hrs by MTT assay. Type of data set: functional, cell-based. The method in brief:
(§1)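 Cells were seeded (10000/well for A2780, 5000/well for MES-SA/Dx5 and KB-3-1/V1) and left to attach 12 h, then exposed to compound for 72 h. Medium was removed, and MTT (0.83 mg/mL) was added for 1 h at 37 °C. Cells were lysed in DMSO and absorbance read at 540 nm. Signal was corrected for unstained lysate background, normalized to untreated cells, and IC50 taken from a sigmoidal dose-response fit.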
(In general: Formazan colour is commonly taken as a measure of viable cells.)

In data set [2] the test system is MES-SA/Dx5. Put plainly: Cytotoxicity against human MES-SA/DX5 cells assessed as inhibition of cell proliferation incubated for 72 hrs by MTT assay. The class given is functional, cell-based. To be noted: MES-SA/Dx5, 72 h. The procedure, abridged:
as §1

In data set [3] the test system is MES-SA. Briefly: Cytotoxicity against human MES-SA cells transfected with mCherry fluorescent protein assessed as inhibition of cell proliferation incubated for 72 hrs by fluorescent assay. Type of data set: functional, cell-based. Conditions: Homo sapiens, MES-SA, 72 h. The procedure, abridged:
(§2)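 MES-SA and MES-SA/Dx5 cells were made to stably express mCherry by lentiviral transduction. Cells were seeded at 5000 (96-well) or 2500 (384-well) per well, allowed to attach 24 h, then treated with compound dilutions for 72 h. Viability was read as fluorescence, excitation 585 nm, emission 610 nm.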

For data set [4], the system named is MES-SA/Dx5. Put plainly: Cytotoxicity against human MES-SA/DX5 cells transfected with mCherry fluorescent protein assessed as inhibition of cell proliferation incubated for 72 hrs by fluorescent assay. Conditions: Homo sapiens, MES-SA/Dx5, 72 h. The class given is functional, cell-based. The method in brief: as §2
The test system of the next data set is KB 3-1. Briefly: Cytotoxicity against human KB-3-1 cells assessed as inhibition of cell proliferation incubated for 72 hrs by MTT assay. Type of data set: functional, cell-based. Conditions: KB 3-1, 72 h. The method in brief: as §1
The next data set has as its system KB-V1. Briefly: Cytotoxicity against human KB-V1 cells assessed as inhibition of cell proliferation incubated for 72 hrs by MTT assay. The class given is functional, cell-based. Conditions: KB-V1, 72 h. The method in brief: as §1
The next data set deals with A2780. Put plainly: Cytotoxicity against human A2780 cells assessed as inhibition of cell proliferation incubated for 72 hrs by MTT assay. Type of data set: functional, cell-based. To be noted: A2780, 72 h. The procedure, abridged: as §1
The nature of data set [5]: Cytotoxicity against human A2780adr cells assessed as inhibition of cell proliferation incubated for 72 hrs by MTT assay. The class given is functional, cell-based. To be noted: A2780 ADR. The procedure, abridged: as §1
The subject of data set [6] is MES-SA/Dx5. Put plainly: Cytotoxicity against human MES-SA/DX5 cells incubated for 72 hrs in presence of efflux pump inhibitor, Tariquidar by MTT assay. Type of data set: functional, cell-based. The method in brief:
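Run as the 72 h MTT viability readout (12 h attachment, MTT 0.83 mg/mL for 1 h, DMSO lysis, A540), with the P-gp inhibitor Tariquidar at 1 µM co-present. IC50 came from sigmoidal fits of 2 to 4 independent experiments.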

Data set [7] in a line: Selectivity ratio of IC50 for human MES-SA cells to IC50 for human MES-SA/DX5 cells incubated for 72 hrs by MTT assay. Type of data set: functional. The procedure, abridged:
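The selectivity ratio is the IC50 in P-gp-negative parental cells divided by the IC50 in the P-gp-positive resistant partner.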

Data set [8] can be described thus: Selectivity ratio of IC50 for human MES-SA cells transfected with mCherry to IC50 for human MES-SA/DX5 cells transfected with mCherry incubated for 72 hrs by fluorescent assay. Type of data set: functional.
Data set [9] has as its system MES-SA/Dx5. Briefly: Cytotoxicity against human MES-SA/DX5 cells transfected with mCherry fluorescent protein incubated for 72 hrs in presence of efflux pump inhibitor, Tariquidar by fluorescence assay. The class given is functional, cell-based. The method in brief: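 The mCherry-expressing cells (lentiviral) were seeded at 5000 or 2500 per well, attached for 24 h, and exposed 72 h to compounds with Tariquidar coadministered. Live-cell signal was fluorescence at 585 nm excitation and 610 nm emission.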

In another data set the test system is HFF. Briefly: Cytotoxicity against human HFF cells by MTT assay.

Here are results for 7 compounds from ChEMBL document CHEMBL4715714, “Design, synthesis and biological evaluation of thiosemicarbazones, hydrazinobenzothiazoles and arylhydrazones as anticancer agents with a potential to overcome multidrug resistance” (Eur J Med Chem, 2016).

Each structure is given as a SMILES string. The source made the active and inactive calls. The calls are words filed in the database; no cut-off is given here.

As to `COc1ccc(NC(=S)N/N=C(\C)c2ccccn2)cc1`, the IC50 in the data set on MES-SA [1] (read-out: IC50) is 340 nM; in the data set on MES-SA [1] (read-out: pIC50 (converted)), 339 nM; in the data set with MES-SA/Dx5 [2] (read-out: IC50), 14.2 nM; in the data set with MES-SA/Dx5 [2] (read-out: pIC50 (converted)), 14.1 nM; in the data set with MES-SA [3] (read-out: IC50), 250 nM; in the data set with MES-SA [3] (read-out: pIC50 (converted)), 229 nM. Moreover, the IC50 is 64 nM with MES-SA/Dx5 [4] (read-out: IC50); 57.5 nM with MES-SA/Dx5 [4] (read-out: pIC50 (converted)); 950 nM in the data set with KB 3-1 (read-out: IC50); 692 nM in the data set on KB 3-1 (read-out: pIC50 (converted)); 1750 nM in the data set on KB-V1 (read-out: IC50); 1050 nM in the data set on KB-V1 (read-out: pIC50 (converted)). Further, the IC50 in the data set with A2780 (read-out: IC50) is 46 nM; in the data set on A2780 (read-out: pIC50 (converted)), 45.7 nM; in data set [5] (read-out: IC50), 31 nM; in [5] (read-out: pIC50 (converted)), 28.2 nM. For the same compound, the outcome in the data set with MES-SA/Dx5 [6] and with MES-SA/Dx5 [9] was Active. Moreover, the results for the “Ratio IC50” value in data set [7] and in data set [8] were 22.59 and 4.54, respectively.

As for `Cc1ccc(NC(=S)N/N=C/c2ccccc2O)cc1`, the IC50 in the data set on MES-SA [1] (read-out: IC50) was 3970 nM; in the data set on MES-SA/Dx5 [2] (read-out: IC50) it was 5360 nM; in the data set on MES-SA [3] (read-out: IC50), 1440 nM; in the data set with MES-SA/Dx5 [4] (read-out: IC50), 1870 nM; in the data set with KB 3-1 (read-out: IC50), 3360 nM; in the data set with KB 3-1 (read-out: pIC50 (converted)), 3310 nM. Besides, the IC50 in the data set on KB-V1 (read-out: IC50) was 3690 nM; with KB-V1 (read-out: pIC50 (converted)) it was 3470 nM; in the data set with A2780 (read-out: IC50), 5150 nM; in the data set with A2780 (read-out: pIC50 (converted)), 5010 nM; in data set [5] (read-out: IC50), 6010 nM; in [5] (read-out: pIC50 (converted)), 6030 nM. Besides, in the data set on HFF, the Activity entry is “Toxic”.

In the case of `C/C(=N\Nc1nc2ccccc2s1)c1ccccn1`, the IC50 is 200 nM in the data set on MES-SA [1] (read-out: IC50); 219 nM in the data set on MES-SA [1] (read-out: pIC50 (converted)); 14 nM in the data set on MES-SA/Dx5 [2] (read-out: IC50); 12.3 nM in the data set on MES-SA/Dx5 [2] (read-out: pIC50 (converted)); 250 nM in the data set on MES-SA [3] (read-out: IC50); 240 nM with MES-SA [3] (read-out: pIC50 (converted)). Besides, the IC50 was 100 nM with MES-SA/Dx5 [4] (read-out: IC50); 83.2 nM with MES-SA/Dx5 [4] (read-out: pIC50 (converted)); 340 nM with KB 3-1 (read-out: IC50); 372 nM with KB 3-1 (read-out: pIC50 (converted)); 280 nM with KB-V1 (read-out: IC50); 295 nM in the data set with KB-V1 (read-out: pIC50 (converted)). Besides, the IC50 is 94 nM with A2780 (read-out: IC50), 89.1 nM with A2780 (read-out: pIC50 (converted)), 31 nM in data set [5] (read-out: IC50) and 30.2 nM in data set [5] (read-out: pIC50 (converted)). Further, the result in the data set with MES-SA/Dx5 [6] was Active. Besides, the “Ratio IC50” value in data set [7] is given as 17.58. For the same compound, the Activity entry in the data set with HFF was “Non-Toxic”.

Turning to `C/C(=N\Nc1nc2ccccc2s1)c1ccccc1N`, the IC50 in the data set with MES-SA [1] (read-out: IC50) is 45600 nM; with MES-SA [1] (read-out: pIC50 (converted)), 44700 nM; with MES-SA/Dx5 [2] (read-out: IC50), 28000 nM; in the data set with MES-SA/Dx5 [2] (read-out: pIC50 (converted)), 27500 nM; in the data set on MES-SA [3] (read-out: IC50), 46200 nM; with MES-SA/Dx5 [4] (read-out: IC50), 19000 nM. The “Ratio IC50” value in data set [7] was 1.64; in data set [8], 2.41.

As for `COc1ccc(NC(=S)NNC2=c3ccccc3=NC2=O)cc1`, the Activity result with HFF is reported as “Toxic”.

Regarding `CCc1ccc(/C=N/Nc2nc3ccccc3s2)nc1`, the IC50 is 3240 nM with MES-SA [1] (read-out: IC50); 3160 nM in the data set on MES-SA [1] (read-out: pIC50 (converted)); 1850 nM in the data set on MES-SA/Dx5 [2] (read-out: IC50); 1860 nM in the data set on MES-SA/Dx5 [2] (read-out: pIC50 (converted)); 4260 nM with MES-SA [3] (read-out: IC50); 4270 nM in the data set on MES-SA [3] (read-out: pIC50 (converted)). Besides, the IC50 was 3830 nM in the data set on MES-SA/Dx5 [4] (read-out: IC50); 3550 nM in the data set on MES-SA/Dx5 [4] (read-out: pIC50 (converted)); 610 nM in the data set with KB 3-1 (read-out: IC50); 933 nM in the data set with KB 3-1 (read-out: pIC50 (converted)); 1140 nM in the data set with KB-V1 (read-out: IC50); 1150 nM in the data set on KB-V1 (read-out: pIC50 (converted)). Also, the IC50 in the data set on A2780 (read-out: IC50) is 810 nM; in the data set on A2780 (read-out: pIC50 (converted)), 813 nM; in data set [5] (read-out: IC50) it was 620 nM; in data set [5] (read-out: pIC50 (converted)), 589 nM. In data set [7], the “Ratio IC50” value was 1.68.

For `NC(=S)N/N=C/c1ncccc1N` [TRIAPINE], the IC50 came to 1300 nM in the data set with MES-SA [3] (read-out: IC50) and 2520 nM with MES-SA/Dx5 [4] (read-out: IC50). In addition, in the data set with MES-SA/Dx5 [6], the outcome was Active.
